Tests used:
Type in all cases: functional
[1] = Growth inhibition of human HCC2998 cells at 10^-5 M after 48 hrs by Sulforhodamine B assay relative to control; conditions: HCC 2998, 48 h, read-out: GI
Method in brief: (§1)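 Single-dose screen at 10⁻⁵ M. Cells are preincubated 24 h at 37 °C in 5% CO2, then exposed to the compound, diluted from a DMSO stock into medium with gentamicin, for 48 h. Adherent cells are fixed with cold TCA (final 10%) and suspension cells with TCA (final 16%). Cells are stained with 0.4% SRB in 1% acetic acid and bound dye is read at 515 nm. Percent growth inhibition is taken against control wells and time-zero plates.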

NCI-H23 [2] = test: Growth inhibition of human NCI-H23 cells at 10^-5 M after 48 hrs by Sulforhodamine B assay relative to control; conditions: NCI-H23, 48 h, read-out: GI
Method in brief: (§2)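 Single-dose primary screen at 10⁻⁵ M across 49 lines. Cells were plated 24 h beforehand, with a TCA-fixed time-zero plate, then exposed 48 h at 37 °C, 5% CO2. Cells were fixed with cold TCA, stained with SRB and read at 515 nm. Percent growth was calculated against time-zero and untreated-control absorbances.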

SK-OV-3 = test: Growth inhibition of human SKOV3 cells at 10^-5 M after 48 hrs by Sulforhodamine B assay relative to control; conditions: SK-OV-3, 48 h, read-out: GI; method in brief: as §2
HL-60(TB) = test: Growth inhibition of human HL-60(TB) cells at 10^-5 M after 48 hrs by Sulforhodamine B assay relative to control; conditions: HL-60, 48 h, read-out: GI
Method in brief: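 First-stage single-dose screen at 10⁻⁵ M. Cells pre-incubated 24 h at 37 °C, 5% CO2, then exposed to drug for 48 h. Settled cells fixed with TCA (final 16%), SRB-stained and read at 515 nm. Percentage growth inhibition is derived from treated, untreated control and time-zero absorbances.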

CAKI-1 = test: Growth inhibition of human CAKI-1 cells at 10^-5 M after 48 hrs by Sulforhodamine B assay relative to control; conditions: CAKI-1, 48 h, read-out: GI; method in brief: as §1
HCT-116 = test: Growth inhibition of human HCT116 cells at 10^-5 M after 48 hrs by Sulforhodamine B assay relative to control; conditions: HCT-116, 48 h, read-out: GI; method in brief: as §1
SW-620 = test: Growth inhibition of human SW620 cells at 10^-5 M after 48 hrs by Sulforhodamine B assay relative to control; conditions: SW-620, 48 h, read-out: GI; method in brief: as §2
NCI-H460 = test: Growth inhibition of human NCI-H460 cells at 10^-5 M after 48 hrs by Sulforhodamine B assay relative to control; conditions: NCI-H460, 48 h, read-out: GI; method in brief: as §2
OVCAR-5 = test: Growth inhibition of human OVCAR5 cells at 10^-5 M after 48 hrs by Sulforhodamine B assay relative to control; conditions: OVCAR-5, 48 h, read-out: GI; method in brief: as §2
COLO 205 = test: Growth inhibition of human COLO205 cells at 10^-5 M after 48 hrs by Sulforhodamine B assay relative to control; conditions: COLO 205, 48 h, read-out: GI; method in brief: as §1
SK-MEL-28 = test: Growth inhibition of human SK-MEL-28 cells at 10^-5 M after 48 hrs by Sulforhodamine B assay relative to control; conditions: SK-MEL-28, 48 h, read-out: GI; method in brief: as §2
MOLT-4 = test: Growth inhibition of human MOLT4 cells at 10^-5 M after 48 hrs by Sulforhodamine B assay relative to control; conditions: MOLT-4, 48 h, read-out: GI; method in brief: as §2
SF-539 = test: Growth inhibition of human SF539 cells at 10^-5 M after 48 hrs by Sulforhodamine B assay relative to control; conditions: SF-539, 48 h, read-out: GI; method in brief: as §2
UACC-62 = test: Growth inhibition of human UACC62 cells after 48 hrs by Sulforhodamine B assay; conditions: UACC-62, 48 h
Method in brief: (§3)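 Five-concentration stage in the […]-cell-line panel, using 10-fold or ½-log serial dilutions made from a DMSO stock (400-fold). Cells were preincubated 24 h at 37 °C, then drug-exposed 48 h. A time-zero plate was fixed with TCA at dosing, adherent cells were fixed with cold TCA (10% final), and protein was stained with SRB, absorbance 515 nm. GI50 was where [(Ti−Tz)/(C−Tz)]×100 = 50, from the percent growth vs log concentration plot, expressed as log10 GI50.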

ACHN = test: Growth inhibition of human ACHN cells after 48 hrs by Sulforhodamine B assay
Method in brief: (§4)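 Five-concentration SRB assay using 10-fold or ½-log serial dilutions from a DMSO stock. Exposure is 48 h at 37 °C in 5% CO2 after 24 h preincubation. TCA fixation is followed by SRB staining and a reading at 515 nm. Percentage growth is computed from time-zero, control and treated absorbances. GI50 is the concentration where [(Ti−Tz)/(C−Tz)]×100 = 50, read from the plot against log concentration.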

SF-268 = test: Growth inhibition of human SF268 cells after 48 hrs by Sulforhodamine B assay; conditions: SF-268, 48 h
Method in brief: (§5)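 Cells were preincubated 24 h at 37 °C, 5% CO2, and a time-zero plate was TCA-fixed. Five concentrations were made by serial dilution from a DMSO stock (400-fold the top concentration) and incubated 48 h. Adherent cells were fixed with 10% final TCA and suspension cells with 16%. Plates were stained with 0.4% SRB and read at 515 nm. GI50 is the concentration giving 50% reduction in net protein increase versus control.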

MDA-MB-435 = test: Growth inhibition of human MDA-MB-435 cells after 48 hrs by Sulforhodamine B assay; conditions: MDA-MB-435, 48 h; method in brief: as §4
LOX IMVI = test: Growth inhibition of human LOXIMVI cells after 48 hrs by Sulforhodamine B assay; method in brief: as §4
786-0 = test: Growth inhibition of human 786-0 cells after 48 hrs by Sulforhodamine B assay; conditions: 786-0, 48 h; method in brief: as §4
NCI-H23 [3] = test: Growth inhibition of human NCI-H23 cells after 48 hrs by Sulforhodamine B assay; conditions: NCI-H23, 48 h; method in brief: as §5
HCT-15 = test: Growth inhibition of human HCT15 cells after 48 hrs by Sulforhodamine B assay; conditions: HCT-15, 48 h; method in brief: as §4
HOP-92 = test: Growth inhibition of human HOP92 cells after 48 hrs by Sulforhodamine B assay; conditions: HOP-92, 48 h; method in brief: as §4
[4] = Growth inhibition of human HCC2998 cells after 48 hrs by Sulforhodamine B assay; conditions: HCC 2998, 48 h; method in brief: as §4
UACC-257 = test: Growth inhibition of human UACC257 cells after 48 hrs by Sulforhodamine B assay; conditions: UACC-257, 48 h; method in brief: as §3
BT-549 = test: Growth inhibition of human BT549 cells after 48 hrs by Sulforhodamine B assay; conditions: BT-549, 48 h; method in brief: as §4
K562 = test: Growth inhibition of human K562 cells after 48 hrs by Sulforhodamine B assay; conditions: K562, 48 h; method in brief: as §4
A549 = test: Growth inhibition of human A549/ATCC cells at 10^-5 M after 48 hrs by Sulforhodamine B assay relative to control; conditions: A549, 48 h, read-out: GI; method in brief: as §1

| Compound | inhibition of growth at 10 µM [1] | inhibition of growth at 10 µM (NCI-H23 [2]) | inhibition of growth at 10 µM (SK-OV-3) | inhibition of growth at 10 µM (HL-60(TB)) | inhibition of growth at 10 µM (CAKI-1) | inhibition of growth at 10 µM (HCT-116) | inhibition of growth at 10 µM (SW-620) | inhibition of growth at 10 µM (NCI-H460) | inhibition of growth at 10 µM (OVCAR-5) | inhibition of growth at 10 µM (COLO 205) | inhibition of growth at 10 µM (SK-MEL-28) | inhibition of growth at 10 µM (MOLT-4) | inhibition of growth at 10 µM (SF-539) | GI50 (UACC-62) | GI50 (ACHN) | GI50 (SF-268) | GI50 (MDA-MB-435) | GI50 (LOX IMVI) | GI50 (786-0) | inhibition of growth at 10 µM (A549) | further results |
| --- | --- | --- | --- | --- | --- | --- | --- | --- | --- | --- | --- | --- | --- | --- | --- | --- | --- | --- | --- | --- | --- |
| COc1ccc(N2CCN(c3nc(-c4ccncc4)nc4sc5c(c34)CCCCCC5)CC2)cc1 | -11.5% | 17.3% | 0.84% | 15.2% | 28.8% | 23.3% | 1.53% | 5.35% | 2.26% | 5.76% | -5.27% | 16.1% | 7.87% |  |  |  |  |  |  |  |  |
| COc1ccc(N2CCN(c3nc(-c4ccccn4)nc4sc5c(c34)CCCCCC5)CC2)cc1 |  |  |  |  |  |  |  |  |  |  |  |  |  | 6.92 µM | 5.13 µM | > 100 µM | 5.5 µM | 6.31 µM | 8.51 µM |  | GI50 (NCI-H23 [3]): 17 µM; GI50 (HCT-15): 4.27 µM; GI50 (HOP-92): 3.24 µM; GI50 [4]: 10.2 µM; GI50 (UACC-257): 7.24 µM; GI50 (BT-549): 6.92 µM; GI50 (K562): 4.17 µM |
| c1ccc(N2CCN(c3nc(-c4ccncc4)nc4sc5c(c34)CCCCCC5)CC2)cc1 | -14% | 1.33% | 1.97% | 2.53% | 8.66% | -3.45% | -9.11% | -6.17% | 1.59% | -1.65% | -15% | 4.82% | 1.14% |  |  |  |  |  |  | -0.56% |  |
| c1ccc(N2CCN(c3nc(-c4ccccn4)nc4sc5c(c34)CCCCCC5)CC2)cc1 | 13.7% | 37% | 12.6% |  | 45.9% | 80.5% | 24% | 46% | 36.8% | 26.3% | 7.85% | 47.9% | 12.6% |  |  |  |  |  |  | 68.2% |  |
| CN1CCN(c2nc(-c3ccccn3)nc3sc4c(c23)CCCCCC4)CC1 | 4.02% | 16% | -3.22% | 4.37% | 20% | 14.1% | -1.34% | 2.79% | 2.04% | 0.37% | -5.08% | 7.6% | 37.4% |  |  |  |  |  |  | 22.6% |  |
| c1cc(-c2nc(N3CCOCC3)c3c4c(sc3n2)CCCCCC4)ccn1 | -8.59% | 8.29% | 0.61% | 24.6% | 15.8% | 23.2% | -9.82% | 8.02% | -1.32% | -0.84% | -7.03% | 24.5% | 15.8% |  |  |  |  |  |  | 24.9% |  |
| NNc1nc(-c2ccncc2)nc2sc3c(c12)CCCCCC3 | -16% | 7.74% | 9.44% | 16.4% | 7.27% | 4.13% | -8.49% | -4.36% | -0.54% | 2.31% | 4.94% | 9.09% | -14.8% |  |  |  |  |  |  | -1.81% |  |
| c1ccc(-c2nc(N3CCOCC3)c3c4c(sc3n2)CCCCCC4)nc1 |  |  |  |  |  |  |  |  |  |  |  |  |  | 3.47 µM | 4.47 µM | 8.91 µM | 4.79 µM | 5.25 µM | 11.7 µM |  | GI50 (NCI-H23 [3]): 6.03 µM; GI50 (HCT-15): 3.39 µM; GI50 (HOP-92): 0.617 µM; GI50 [4]: 6.92 µM; GI50 (UACC-257): 11 µM; GI50 (BT-549): 4.37 µM; GI50 (K562): 3.47 µM |
| Clc1nc(-c2ccncc2)nc2sc3c(c12)CCCCCC3 | -12.3% | 3.14% | -7.46% | 3.12% | -4.99% | 2.69% | -3.44% | -2.59% | -5.24% | -16.6% | -4.12% | 15.6% | 6.69% |  |  |  |  |  |  | -3.56% |  |
| NNc1nc(-c2ccccn2)nc2sc3c(c12)CCCCCC3 |  |  |  |  |  |  |  |  |  |  |  |  |  | 5.89 µM | 4.9 µM | 7.24 µM | 5.13 µM | 6.17 µM | 5.62 µM |  | GI50 (NCI-H23 [3]): 8.91 µM; GI50 (HCT-15): 1.12 µM; GI50 (HOP-92): 3.55 µM; GI50 [4]: 8.32 µM; GI50 (UACC-257): 6.61 µM; GI50 (BT-549): 9.77 µM; GI50 (K562): 3.8 µM |
| Clc1nc(-c2ccccn2)nc2sc3c(c12)CCCCCC3 | 36.6% | 17.6% | -5.16% | 3.98% | 165% | 15.5% | -2.34% | 9.1% | -7.94% | -14.6% | 10.7% | 32.3% | 2.75% |  |  |  |  |  |  | 0.18% |  |
| O=c1[nH]c(-c2ccccn2)nc2sc3c(c12)CCCCCC3 |  |  |  |  |  |  |  |  |  |  |  |  |  | 5.5 µM | 5.25 µM | 8.71 µM | > 100 µM | 1.1 µM | 5.62 µM |  | GI50 (NCI-H23 [3]): 11 µM; GI50 (HCT-15): 2.34 µM; GI50 (HOP-92): 3.89 µM; GI50 [4]: 26.3 µM; GI50 (UACC-257): > 100 µM; GI50 (BT-549): 5.62 µM; GI50 (K562): 1 µM |
